Bioassay records as filed in PubChem BioAssay.
Only some compounds are listed: those with a hit (about 2.7% of all), similar ones and a draw of the others.
OX1R antag-1: antagonists of human orexin 1 receptor; inhibition, % at 5 µM; hit rate 0.43% among 330,000; AID 434989; CHO/OX1R cells, Fluo-8 calcium fluorescence, orexin A; O43613;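 active = inhibition above its plate's threshold, mean inhibition of all tested compounds on the plate plus 3 SD, cut at about 37% in these data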;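 also: 0% = orexin A challenge wells and 100% = SB-334867-A antagonist wells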
OXTR ag: agonists of human oxytocin receptor. P30559. CHO-OTR cells, Fluo-8 calcium fluorescence; normalized: DMSO 0%, oxytocin 100%. activation, % at 3 µM. hit rate 0.32% among 320,000. AID 2435;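 active = activation above the mean of all tested compounds plus 3 SD, cutoff set per screening run, cut at about 20% in these data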;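 also: peak over basal fluorescence ratio from a 100 s FLIPR kinetic read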
Target sequence (P30559 whole entry, looked up): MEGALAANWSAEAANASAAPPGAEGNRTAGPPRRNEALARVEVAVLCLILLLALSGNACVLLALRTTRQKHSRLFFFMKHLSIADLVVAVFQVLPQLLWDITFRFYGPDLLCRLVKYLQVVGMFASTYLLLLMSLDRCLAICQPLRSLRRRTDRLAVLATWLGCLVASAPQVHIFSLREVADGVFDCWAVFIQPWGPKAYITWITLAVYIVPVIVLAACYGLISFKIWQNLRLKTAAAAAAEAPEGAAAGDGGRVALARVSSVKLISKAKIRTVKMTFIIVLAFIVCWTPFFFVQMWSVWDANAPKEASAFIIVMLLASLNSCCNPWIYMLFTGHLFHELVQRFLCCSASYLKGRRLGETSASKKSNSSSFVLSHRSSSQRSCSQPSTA
OXTR potentiator: potentiates the human oxytocin receptor response; hit rate 0.061% among 320,000; P30559; CHO-OTR cells, Fluo-8 calcium fluorescence, potentiator mode; 0% = oxytocin EC15, 100% = EC100; activation, % at 3 µM;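 active = activation above that plate's cutoff, the mean activation of tested compounds plus 3 SD, cut at about 6.6% in these data, passing the limit was not always enough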;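 also: 100% uses oxytocin at 75 nM as the full agonist control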
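Assay system: CHO cell line stably expressing human OTR. Reagent: EC15 oxytocin agonist. Dosing: single dose, 3.0 µM nominal final compound concentration. Timing: compound 6 min at room temperature before oxytocin, 100 s read. Signal: kinetic Fluo-8 calcium fluorescence. Controls: oxytocin EC15 low and EC100 high.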
V1aR counter: V1a receptor agonism, counter-screen for OXTR agonists. CHO-V1R cells, Fluo-8 calcium fluorescence, agonist mode; 0% DMSO, 100% 3 nM vasopressin. activation, % at 3 µM. P37288. AID 2797. hit rate 0.25% among 320,000;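 active = activation above the mean activation of all tested compounds plus 3 SD, per screening run, cut at about 20% in these data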;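 also: signal is peak over basal fluorescence ratio across a 100 second FLIPR read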
CHO parental Ca: counter-screen for OX1R antagonists: effect in parental CHO cells; inhibition, % at 5.6 µM; hit rate 0.63% among 330,000; parental CHO-K1, ATP-induced calcium, Fluo-8 fluorescence;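 active = inhibition above that plate's mean sample inhibition plus 3 SD, cut at about 26% in these data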;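 also: 0% = ATP-challenged DMSO wells and 100% = DMSO wells without ATP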
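Assay system: parental CHO cells; Read-out basis: percent inhibition of ATP-evoked calcium rise, normalized to controls; Benchmarks: ATP and no-ATP DMSO wells; Compound dosing: single nominal dose of 5.6 µM per compound; Signal: Fluo-8 calcium dye fluorescence; Also added: ATP as calcium-mobilizing challenge; Repeats: singlicate.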
OX1R antag-2: antagonists of human orexin 1 receptor (OX1R); OX1R-expressing cells, FRET antagonist read-out; hit rate 1.8% among 330,000; inhibition, % at 6.6 µM; AID 485270; in the data active = inhibition mostly above about 38%, no sharp cut-off; inactive = mostly below about 40%;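 also: 0% = agonist challenge alone and 100% = reference antagonist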
The depositor's hits bear a star.

SMILES	OX1R antag-1	OXTR ag	OXTR potentiator	V1aR counter	CHO parental Ca	OX1R antag-2
CCCCc1[nH]c(=O)c(C#N)c2c1CSC(C)(C)C2	-3.4	0.7	-2.2	0.5	56.2*	18.1
COc1cccc(N=Nc2c(=O)[nH]n3c(C)cc(C)nc23)c1	-12.7	-1.1	-7.5	-0.8	-7.0	63.8*
CCCc1cc(=O)[nH]c(Nc2ccc(O)cc2)n1	-5.4	0.6	-4.7	-0.1	-1.4	11.4
CCN1/C(=C/c2ccc3ccccc3[n+]2CC)C=Cc2ccccc21	26.8	5.2	-7.5	2.9	71.4*	100.5*
O=C(O)/C=C/C(=O)Nc1ccc(C(=O)c2ccccc2)cc1	9.1	0.2	-1.2	0.1	0.1	0.8
CC(C)C(=O)Nc1ccc(-c2csc(-c3ccccc3)n2)cc1	13.1	-0.7	1.0	0.7	41.1*	18.0
CCOc1ccc(NS(=O)(=O)c2ccc(C(=O)NCC(c3ccc(OC)cc3)N3CCCC3)cc2)cc1 (stereo unspecified)	8.0	16.1	-13.0	5.8	-20.8	6.2
Cc1cccc(Nc2ncnc3c2cnn3C)c1	-1.1	-0.1	2.3	0.4	0.6	4.5
Cn1cccc1/C=N/n1c(-c2ccco2)n[nH]c1=S	-8.1	-0.1	0.3	-0.9	-6.0	11.5
CCCCN(CCCC)Cc1ccc(C(=O)NNC(=O)Nc2ccccc2)o1	-19.0	-0.4	2.5	-0.3	8.5	13.3
O=C(COc1ccc(-c2ccccc2)cc1)Nc1cccnc1	57.5*	14.9	-10.7	10.3	27.4*	23.2
COc1cc(CNn2c(C)n[nH]c2=S)cc(Cl)c1OCc1ccc(F)cc1	45.2*	6.3	-12.3	11.9	34.6*	15.6
COc1ccc(CCN(C)Cc2nc(Cc3ccc(OC)c(OC)c3)no2)cc1OC	-19.9	-0.5	-2.0	-0.1	-11.2	31.3
CCCc1ccc(Oc2cn[nH]c2-c2ccc(O)cc2O)cc1	22.0	1.2	-2.8	7.7	34.7*	-6.2
CN1/C(=C\C(=O)C(F)F)C(C)(C)c2ccccc21	-11.3	-2.4	-4.0	-2.0	-2.1	-1.1
CN(C)CC[n+]1ccc(C(=O)c2ccccc2)cc1	-11.4	0.6	-8.9	0.9	-3.0	52.2*
COc1ccc2cc3cc(C(=O)NCc4ccccn4)oc3nc2c1	-16.3	-1.2	-1.9	-0.1	-31.4	60.6*
COc1ccccc1NC(=O)COC(=O)CN1C(=O)C(=O)c2ccccc21	21.2	1.9	-8.1	1.6	-7.3	33.7
O=C(CSc1nc(-c2ccccc2)c(-c2ccccc2)[nH]1)Nc1ccc2c(c1)OCO2	5.2	-1.9	-6.9	-0.6	-15.7	50.4*
COc1cccc(NC(=O)Nc2nc(-c3ccc(OC)c(OC)c3)cs2)c1	73.3*	12.1	-14.2	13.8	71.4*	71.5*
Cc1cc(C)c(NC(=O)COC(=O)c2ccc([N+](=O)[O-])s2)c(C)c1	-1.7	-1.2	-5.5	1.6	-5.3	29.7
O=C(Nc1cccnc1)c1ccc([N+](=O)[O-])s1	-4.5	1.4	-4.1	1.1	-15.0	52.6*
N=c1c(C(=O)NCCN2CCOCC2)cc2c(=O)n3ccccc3nc2n1CCc1ccccc1	1.5	0.4	-5.9	0.4	-7.3	62.4*
CCS(=O)(=O)c1cc([N+](=O)[O-])c(Sc2ccccc2NC(C)=O)s1	-6.6	-0.5	-4.4	-0.2	-2.6	17.7
Nc1c(N2CCCC2)cc(Cl)c2nonc12	4.4	4.9	-3.8	2.5	3.7	39.6*
